pEC50: −log10 of the molar value.
Experiments:
[1] = tested on: Trypanosoma brucei; test: Minimum effective concentration in vitro against the bloodstream trypomastigote form of Trypanosoma brucei; type: functional; conditions: read-out: MEC
Method in brief: (§1)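 T. brucei brucei AnTat 1.9 bloodstream forms kept cell-free at 10⁵ trypanosomes/mL. Drug added in 10-fold dilutions, 50 to 0.01 μM final, 16 replicates per dilution and control. Incubated 48 h at 37 °C, 5% CO2.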

[2] = tested on: Homo sapiens (MRC-5 cells); test: Concentration that cause cytotoxicity at 12.5 uM concentration in human MRC-5 cells
[3] = tested on: Leishmania infantum; test: In vitro percent inhibition against mouse peritoneal macrophages infected with Leishmania infantum at 6.2 uM concentration; type: functional
Method in brief: (§2)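 Primary mouse peritoneal macrophages seeded at 30 000 cells/well. After 24 h, spleen-derived L. infantum (MOHM/MA BE/67) amastigotes added at a 10:1 infection ratio with 2-fold drug dilutions. Incubated 5 days at 37 °C, 5% CO2; uninfected cultures treated in parallel. Total parasite load or infected-macrophage count scored microscopically on Wright-stained slides, versus untreated controls.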

[4] = tested on: Trypanosoma cruzi; test: In vitro percent inhibition against mouse peritoneal macrophages infected with Trypanosoma cruzi at 25 uM concentration; type: functional
Method in brief: (§3)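 Mouse peritoneal macrophages seeded at 30 000 cells/well. After 24 h, about 100 000 T. cruzi Tulahen CL2 trypomastigotes per well added with 2-fold drug dilutions. Incubated 4 days at 37 °C, 5% CO2; uninfected cultures treated alike. Reduction of total parasite load (free trypomastigotes plus intracellular amastigotes) versus untreated controls scored microscopically.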

[5] = tested on: Homo sapiens (MRC-5 cells); test: Concentration that cause cytotoxicity at 25 uM concentration in human MRC-5 cells
[6] = tested on: Leishmania infantum; test: In vitro percent inhibition against mouse peritoneal macrophages infected with Leishmania infantum at 25 uM concentration; type: functional; method in brief: as §2
[7] = tested on: Homo sapiens (MRC-5 cells); test: Concentration that cause cytotoxicity at 6.2 uM concentration in human MRC-5 cells
[8] = tested on: Homo sapiens (MRC-5 cells); test: Concentration that cause cytotoxicity at 3.1 uM concentration in human MRC-5 cells
[9] = tested on: Trypanosoma cruzi; test: In vitro percent inhibition against mouse peritoneal macrophages infected with Trypanosoma cruzi at 6.2 uM concentration; type: functional; method in brief: as §3
[10] = tested on: Trypanosoma cruzi; test: Percent inhibition in vitro against intracellular form of Trypanosoma cruzi at 90 uM concentration; type: functional
Method in brief: (§4)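 T. cruzi Y strain (MHOM/BR/OO/Y) trypomastigotes, grown in L6 myoblast cultures, infect mouse peritoneal macrophages in medium with drug from 90 to 3 μM. Incubation 72 h at 37 °C. Activity read as percent of infected macrophages in treated cultures.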

[11] = tested on: Leishmania donovani; test: Percent inhibition in vitro against intracellular form of Leishmania donovani at 90 uM concentration; type: functional
Method in brief: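 Hamster-spleen-derived L. donovani (MHOM/ET/67/L82) amastigotes infect mouse peritoneal macrophages in chamber slides. Infected cells kept with drug across 90–3 μM in quadruplicate for 7 days at 37 °C. Activity taken as percentage of macrophages cleared of amastigotes; sodium stibogluconate served as positive control.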

[12] = tested on: Trypanosoma cruzi; test: Percent inhibition in vitro against intracellular form of Trypanosoma cruzi at 10 uM concentration; type: functional; method in brief: as §4
[13] = tested on: Trypanosoma cruzi; test: Percent inhibition in vitro against intracellular form of Trypanosoma cruzi at 30 uM concentration; type: functional; method in brief: as §4
[14] = tested on: Trypanosoma cruzi; test: Percent inhibition in vitro against intracellular form of Trypanosoma cruzi at 3 uM concentration; type: functional; method in brief: as §4
[15] = tested on: Trypanosoma cruzi; test: Effective dose against Trypanosoma cruzi; type: functional
[16] = tested on: Leishmania infantum; test: In vitro percent inhibition against mouse peritoneal macrophages infected with Leishmania infantum at 12.5 uM concentration; type: functional; method in brief: as §2
[17] = tested on: Trypanosoma cruzi; test: In vitro percent inhibition against mouse peritoneal macrophages infected with Trypanosoma cruzi at 3.1 uM concentration; type: functional; method in brief: as §3
[18] = tested on: Trypanosoma cruzi; test: In vitro percent inhibition against mouse peritoneal macrophages infected with Trypanosoma cruzi at 12.5 uM concentration; type: functional; method in brief: as §3
[19] = tested on: Homo sapiens (MRC-5 cells); test: Concentration that cause cytotoxicity at 12.5 uM concentration
[20] = tested on: Homo sapiens (MRC-5 cells); test: Concentration that cause cytotoxicity at 25 uM concentration
[21] = tested on: Leishmania infantum; test: In vitro percent inhibition against mouse peritoneal macrophages infected with Leishmania infantum at 3.1 uM concentration; type: functional; method in brief: as §2
[22] = tested on: Homo sapiens (MRC-5 cells); test: Concentration that cause cytotoxicity at 6.2 uM concentration
[23] = tested on: Trypanosoma brucei; test: Effective concentration in vitro against the bloodstream trypomastigote form of Trypanosoma brucei; type: functional, organism-based; method in brief: as §1
[24] = tested on: Homo sapiens (MRC-5 cells); test: Concentration that cause cytotoxicity at 3.1 uM concentration
[25] = tested on: Homo sapiens (MRC-5 cells); test: Concentration that cause cytotoxicity at 1.5 uM concentration
[26] = tested on: Leishmania infantum; test: In vitro percent inhibition against mouse peritoneal macrophages infected with Leishmania infantum at 25 uM concentration; Toxic for macrophage; type: functional, organism-based; method in brief: as §2
[27] = tested on: Trypanosoma cruzi; test: In vitro percent inhibition against mouse peritoneal macrophages infected with Trypanosoma cruzi at 25 uM concentration; Toxic for macrophage; type: functional, organism-based; method in brief: as §3

pEC50 [23]	Structure (SMILES)	minimal effective concentration [1] [µM]	inhibition at 6.2 µM [3] [%]	inhibition at 25 µM [4] [%]	inhibition at 25 µM [6] [%]	inhibition at 6.2 µM [9] [%]	inhibition at 12.5 µM [19] [%]	inhibition at 25 µM [20] [%]	other results
	NC(=O)N/N=C/c1ccc([N+](=O)[O-])o1 [NITROFURAZONE]	5	0	99	0	40			Inhibition [2]: 0%; Inhibition [5]: 0%; Inhibition [7]: 0%; Inhibition [8]: 0%
	Cn1c([N+](=O)[O-])cnc1-c1nnc(NC(=O)C(F)(F)F)s1	31							
	Cn1c(-c2nnc(N)s2)nc(N2CCCCC2)c1[N+](=O)[O-]								inhibition at 90 µM [10]: 41%; inhibition at 90 µM [11]: 0%; inhibition at 10 µM [12]: 0%; inhibition at 30 µM [13]: 3%
	Cn1c([N+](=O)[O-])cnc1/C=N/N=C(/N)S								inhibition at 90 µM [10]: 99%; inhibition at 10 µM [12]: 71%; inhibition at 3 µM [14]: 54%; ED50 [15]: 3.3 µM; inhibition at 30 µM [13]: 93%
	Cn1c(-c2nnc(N)s2)nc(Sc2ccccc2)c1[N+](=O)[O-]		0	80	0	0	3	40	inhibition at 12.5 µM [16]: 0%; inhibition at 3.1 µM [17]: 0%; inhibition at 12.5 µM [18]: 60%; inhibition at 3.1 µM [21]: 0%; inhibition at 6.2 µM [22]: 0%
6.70	CC(=O)Nc1nnc(-c2ncc([N+](=O)[O-])n2C)s1	1.6	0	99	40	99	0	0	inhibition at 12.5 µM [16]: 40%; inhibition at 3.1 µM [17]: 99%; inhibition at 12.5 µM [18]: 99%; inhibition at 3.1 µM [21]: 0%; inhibition at 6.2 µM [22]: 0%
	Nc1nnc(-c2ccc([N+](=O)[O-])o2)o1	> 51							
	Cn1c([N+](=O)[O-])cnc1-c1nnc(NC(=O)CCCC(=O)NC2C(O)OC(CO)C(O)C2O)s1 (centres undefined)		0	99	0	60			inhibition at 12.5 µM [16]: 0%; inhibition at 3.1 µM [17]: 20%; inhibition at 12.5 µM [18]: 99%; inhibition at 3.1 µM [21]: 0%
	Nc1nnc(-c2ccc([N+](=O)[O-])o2)s1		0		40	95	0	4	inhibition at 3.1 µM [24]: 0%; inhibition at 6.2 µM [22]: 0%
	N/C(S)=N/N=C/c1ccc([N+](=O)[O-])s1		0	90	40	40	0	0	inhibition at 3.1 µM [24]: 0%; inhibition at 6.2 µM [22]: 0%
6.30	Cn1c(-c2nnc(N)s2)nc(Br)c1[N+](=O)[O-]	3.3							
5.10	Cn1c([N+](=O)[O-])cnc1S(C)(=O)=O	> 49	0			0	29	85	inhibition at 1.5 µM [25]: 21%; inhibition at 12.5 µM [16]: 0%; inhibition at 3.1 µM [17]: 0%; inhibition at 3.1 µM [24]: 28%; inhibition at 12.5 µM [18]: 0%; inhibition [26]: Toxic for macrophage; inhibition at 3.1 µM [21]: 0%; inhibition [27]: Toxic for macrophage
< 4.39	Cc1nc(-c2nnc(N)s2)n(C)c1[N+](=O)[O-]	> 41							
7.70	Cc1ccc(C(=O)Nc2ccc(S(=O)(=O)O)c3cc(S(=O)(=O)O)cc(S(=O)(=O)O)c23)cc1NC(=O)c1cccc(NC(=O)Nc2cccc(C(=O)Nc3cc(C(=O)Nc4ccc(S(=O)(=O)O)c5cc(S(=O)(=O)O)cc(S(=O)(=O)O)c45)ccc3C)c2)c1 [SURAMIN]	0.8							
4.60	Cn1c(-c2nnc(N)s2)nc(C(F)(F)F)c1[N+](=O)[O-]	> 34							

Source: ChEMBL document CHEMBL1145957 (J Med Chem, 2003)
